# Assay results: ChEMBL document CHEMBL3351994, “Synthesis and biological evaluation of novel millepachine derivatives as a new class of tubulin polymerization inhibitors” (J Med Chem, 2014)
# Tests used:
# [1] = tested on: HepG2; assay: Antiproliferative activity against human HepG2 cells assessed as inhibition of cell proliferation after 48 hrs by MTT assay; type: functional, cell-based
# In short: (§1)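 Cells grown at 37 °C in humidified 5% CO2. K562, C26 and HCT lines in RPMI-1640; other lines in DMEM; both media with 10% FBS, penicillin and streptomycin. 1000 cells/well seeded, incubated overnight, then compound at various doses for 48 h. MTT added for 4 h, formazan dissolved in DMSO, absorbance read at 590 nm. IC50 from dose–response curves, mean ± SEM of at least three independent experiments.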
# [2] = tested on: A-375; assay: Antiproliferative activity against human A375 cells assessed as inhibition of cell proliferation after 48 hrs by MTT assay; type: functional, cell-based; settings: A-375, 48 h; in short: as §1
# [3] = tested on: K562; assay: Antiproliferative activity against human K562 cells assessed as inhibition of cell proliferation after 48 hrs by MTT assay; type: functional, cell-based; settings: K562, 48 h; in short: as §1
# [4] = Solubility in PBS solution by nephelometry; type: physicochemical
# In short: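 Maximum soluble concentration in PBS, determined by nephelometry.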
SMILES,"IC50 ([1]; Homo sapiens, HepG2, 48 h) [nM]",IC50 [2] [nM],IC50 [3] [nM],IC50 ([1]; hepg2) [nM],solubility kinetic [4] [µg/mL]
COc1ccc(/C=C/C(=O)c2ccc(OC)c3c2OC(C)(C)C=C3)cc1N.CS(=O)(=O)O,,,,10,50
COc1ccc(/C=C/C(=O)c2ccc(OC)c3c2OC(C)(C)C=C3)cc1NCCN1CCOCC1,> 2000,> 2000,> 2000,,
COc1ccc(/C=C/C(=O)c2ccc(OC)c3c2OC(C)(C)C=C3)cc1N(Cc1ccccc1)Cc1ccccc1,> 2000,> 2000,114,,
COc1ccc(/C=C/C(=O)c2ccc(OC)c3c2OC(C)(C)C=C3)cc1NC(=O)Cc1cccc(C(F)(F)F)c1,> 2000,> 2000,> 2000,,
COc1ccc(/C=C/C(=O)c2ccc(OC)c3c2OC(C)(C)C=C3)cc1N.O=C(O)C(O)C(O)C(=O)O,11,,,,52
COc1ccc(/C=C/C(=O)c2ccc(OC)c3c2OC(C)(C)C=C3)cc1NS(=O)(=O)c1ccc(C)cc1,> 2000,> 2000,> 2000,,
CCN(CC)c1cc(/C=C/C(=O)c2ccc(OC)c3c2OC(C)(C)C=C3)ccc1OC,> 2000,> 2000,> 2000,,

# Further lines, with some results ahead:
"IC50 ([1]; Homo sapiens, HepG2, 48 h) [nM]",IC50 [2] [nM],IC50 [3] [nM],SMILES,IC50 ([1]; hepg2) [nM],solubility kinetic [4] [µg/mL]
> 2000,2000,> 2000,COc1ccc(/C=C/C(=O)c2ccc(OC)c3c2OC(C)(C)C=C3)cc1NS(=O)(=O)Cc1ccccc1,,
1640,1600,1580,C#CCNc1cc(/C=C/C(=O)c2ccc(OC)c3c2OC(C)(C)C=C3)ccc1OC,,
280,700,890,COc1ccc(/C=C/C(=O)c2ccc(OC)c3c2OC(C)(C)C=C3)cc1NC(=O)CN,,
110,360,220,COc1ccc(/C=C/C(=O)c2ccc(OC)c3c2OC(C)(C)C=C3)cc1NC(=O)[C@@H](C)N,,
1960,1870,1580,COc1ccc(/C=C/C(=O)c2ccc(OC)c3c2OC(C)(C)C=C3)cc1NS(=O)(=O)C1CC1,,
570,430,700,COc1ccc(/C=C/C(=O)c2ccc(OC)c3c2OC(C)(C)C=C3)cc1NC(C)=O,,
840,1120,1120,C=CC(=O)Nc1cc(/C=C/C(=O)c2ccc(OC)c3c2OC(C)(C)C=C3)ccc1OC,,
